Structures are written as SMILES. Where two headings read alike, the source gives them in different places.

Data set [1] relates to thrombin generation. The experiment in a line: Thrombin generation assay. In kind it is biochemical. The note with it: 70% human platelet-poor plasma, mean ± SD; for Cmax: read-out: Tmax EC2x (concentration of inhibitor required to double the time at which Cmax occurs).
The subject of data set [2] is male SD rats. The note with it: rat, cited from earlier work.
In data set [3] the test system is thrombin-mediated platelet activation. The experiment in a line: In vitro platelet activation in whole blood. The format is cell-based. The note with it: read-out: EC50 inhibition of platelet activation, Rat blood—Thrombin; 20% whole blood; mean ± SD.
In data set [4] the test system is male CD-1 mice. Briefly: Mouse iron-chloride-induced arterial thrombosis model. The format is in vivo.
The test system of data set [5] is male SD rats. The note with it: rat, cited from earlier work. The source holds these as a separate data set.
The subject of data set [6] is TF-mediated platelet activation. The experiment in a line: In vitro platelet activation in whole blood. In kind it is cell-based, human. The settings on record: mean ± SD.
For data set [7], the system named is thrombin-mediated platelet activation. Briefly: In vitro platelet activation in whole blood. The format is cell-based, human. The note with it: mean ± SD.
Data set [8] relates to male SD rats. The experiment in a line: Platelet status in AV shunt model. The format is in vivo. The settings on record: rat, vehicle approximately 20%.
Data set [9] concerns male SD rats. Briefly: Inferior vena cava. In kind it is in vivo. The settings on record: rat.
Data set [10] relates to thrombin-mediated platelet activation. Briefly: In vitro platelet activation in whole blood. In kind it is cell-based. The settings on record: read-out: EC50 inhibition of platelet activation, Mouse blood—Thrombin; 20% whole blood; mean ± SD.
Data set [11] relates to male SD rats. Briefly: Arteriovenous shunt. The settings on record: rat, 3 mg/kg infusion. The format is in vivo.
Data set [12] deals with male CD-1 mice. The experiment in a line: Thrombin-induced thromboembolism mouse model. In kind it is in vivo. The settings on record: 4.5 mg/kg IV, 30 min observation, human α-thrombin 1.75 U/g. In short, it runs like this:
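Mice anaesthetised with 1:1 ketamine:xylazine. Test compound given by tail-vein injection; 30 s later human α-thrombin in PBS (1.75 U/g body weight) or PBS alone injected slowly. Mortality observed for 30 min; animals alive at 30 min scored as survivors and euthanised by cervical dislocation. Results expressed as percent survival; n = 12 per treatment group.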

`O=C(NC[C@H]1CN(c2ccc(N3CCOCC3=O)cc2)C(=O)O1)c1ccc(Cl)s1` [Rivaroxaban, rivaroxaban]: the EC50 in data set [1] (read-out: Cmax EC50) was found to be 100 ± 100 nM; in [1] (read-out: ETP EC50), 310 ± 140 nM. Further, the Cmax in data set [1] turned out to be 100 ± 30 nM. The “EC50 in AV shunt model, literature value” in data set [2] is reported as 0.3 mg/kg.

As to `[H]/N=C(/N)c1ccc(NCc2nc3cc(C(=O)N(CCC(=O)O)c4ccccn4)ccc3n2C)cc1` [Dabigatran, dabigatran], the 50% effective concentration (EC50) is 450 ± 450 nM in data set [1] (read-out: Cmax EC50); 310 ± 240 nM in data set [1] (read-out: ETP EC50); 27 ± 10 nM in [3]; 29 ± 3 nM in [6] (read-out: EC50 inhibition of platelet activation, Human blood (76%)—TF, 76% whole blood); 23 ± 6 nM in data set [6] (read-out: EC50 inhibition of platelet activation, Human blood—TF, 20% whole blood); 14 ± 1 nM in data set [7] (read-out: EC50 inhibition of platelet activation, Human blood (76%)—Thrombin, 76% whole blood). For the same molecule, the EC50 in data set [7] (read-out: EC50 inhibition of platelet activation, Human blood—Thrombin, 20% whole blood) came to 35 ± 10 nM; in data set [10] it was 21 ± 10 nM. Also, the Cmax in [1] stood at 240 ± 240 nM. Besides, in data set [4] (0.2 mg/kg), the occlusion time is over 30 min. Also, the “ED50, value published by the manufacturer” value in [5] (IV) was 0.033 mg/kg. Moreover, the “activated platelets (average over time points)” value in data set [8] (0.1 mg/kg IV) is under 10%. Further, the ED50 thrombus formation in data set [9] (IV administration) stood at 0.01 mg/kg. Besides, the “EC50 in AV shunt model, literature” value in data set [2] is ~ 0.04 mg/kg.

For the molecule `COc1ccc(-n2nc(C(N)=O)c3c2C(=O)N(c2ccc(N4CCCCC4=O)cc2)CC3)cc1` [Apixaban, apixaban], the EC50 was determined as 100 ± 100 nM in data set [1] (read-out: Cmax EC50) and 470 ± 10 nM in data set [1] (read-out: ETP EC50). Also, the Cmax in data set [1] stood at 70 ± 40 nM. This molecule showed an occlusion time in data set [4] (6 mg/kg infusion) of over 30 min. Also, the “inhibition of thrombus formation, literature” value in data set [5] (ref 47 (Shumacher et al. 2010)) is recorded as “about 60%”. Further, the “inhibition of thrombus formation” value was “about 90%” in data set [11] and 90% in [9] (3 mg/kg/infusion). The “inhibition of thrombus formation, literature value” in data set [2] (3 mg/kg/infusion) is on record as ~ 80%.

Consider `CC1CNc2c(cccc2S(=O)(=O)N[C@@H](CCCNC(=N)N)C(=O)N2CC[C@@H](C)C[C@@H]2C(=O)O)C1` (some centres unmarked) [Argatroban, argatroban], for which the figures for the EC50 in [1] (read-out: Cmax EC50) and in [1] (read-out: ETP EC50) were 350 ± 140 nM and 360 ± 162 nM, respectively. Further, the Cmax in data set [1] amounted to 454 ± 240 nM. Besides, the occlusion time in data set [4] (4 mg/kg) is reported as over 30 min. Further, the “treated mice in which mortality was prevented” value in [12] is on record as 91%. The “activated platelets (average over time points)” value in data set [8] (2 mg/kg IV) was under 10%.
